The source made the active and inactive calls. The calls are words filed in the database; no cut-off is given here.
How the values were obtained:
[1] = AUC (infinity) in Harlan rat at 1 mg/kg, iv by LC-MS/MS analysis; type: ADME, organism-based; design: dose 1 mg/kg, route intravenous, time infinity; conditions: in vivo
Method in brief: (§1)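 Male fed rats. The IV dose was given in 100% DMSO. The oral dose was given in 1% Tween 80, 2% HPMC, 97% water/NaOH (pH 8.5).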

[2] = molecular target: Cytochrome P450 2D6 (Homo sapiens, UniProt P10635)
Chain of Cytochrome P450 2D6 (P10635 whole entry): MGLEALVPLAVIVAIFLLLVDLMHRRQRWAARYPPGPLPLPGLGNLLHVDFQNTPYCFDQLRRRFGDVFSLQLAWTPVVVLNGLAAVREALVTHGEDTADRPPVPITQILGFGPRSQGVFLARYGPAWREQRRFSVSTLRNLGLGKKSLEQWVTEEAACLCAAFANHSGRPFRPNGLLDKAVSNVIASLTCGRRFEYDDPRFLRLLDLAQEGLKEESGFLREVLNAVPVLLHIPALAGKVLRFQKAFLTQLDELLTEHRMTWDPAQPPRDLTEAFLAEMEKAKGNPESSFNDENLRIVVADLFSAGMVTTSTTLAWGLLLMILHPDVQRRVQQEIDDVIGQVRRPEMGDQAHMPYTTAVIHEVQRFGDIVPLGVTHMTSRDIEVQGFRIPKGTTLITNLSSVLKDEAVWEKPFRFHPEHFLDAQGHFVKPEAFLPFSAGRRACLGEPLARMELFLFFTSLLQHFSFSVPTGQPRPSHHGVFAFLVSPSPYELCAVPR

[3] = test system: Mus musculus; assay: In vivo inhibition of Nav1.7 in C57BL/6 mouse assessed as reduction in histamine-induced scratching bouts at 30 mg/kg, po administered 4 hrs prior to histamine challenge measured for 15 mins; type: functional, organism-based
Method in brief: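 Mice were dosed orally with vehicle, diphenhydramine (30 mg/kg, n = 8) or test article at 30 (n = 9), 100 (n = 10) or 300 (n = 10) mg/kg; vehicle n = 12. All groups received histamine intradermally. Total scratch bouts were counted, with unbound plasma concentration reported per dose. Statistics: one-way ANOVA with Dunnett's test versus vehicle.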

[4] = Free plasma concentration in naive C57BL/6 mouse assessed as effect on basic locomotor movement at 30 mg/kg, po measured after 4 hrs for 60 mins by open field test; type: ADME, organism-based; conditions: in vivo
Method in brief: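 Naive mice were dosed orally with vehicle or test article at 30, 100 or 300 mg/kg (n = 10 per group). Total basic movement in an open-field arena was recorded after dosing, and unbound plasma concentration was reported per dose.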

[5] = molecular target: Sodium channel protein type 9 subunit alpha (Mus musculus, UniProt Q62205); assay: Inhibition of Nav1.7 in C57BL/6 mouse DRG neurons assessed as reduction in native TTX-S current amplitude by manual patch clamp electrophysiology assay
Chain of Sodium channel protein type 9 subunit alpha (Mus musculus, UniProt Q62205) (Q62205 whole entry): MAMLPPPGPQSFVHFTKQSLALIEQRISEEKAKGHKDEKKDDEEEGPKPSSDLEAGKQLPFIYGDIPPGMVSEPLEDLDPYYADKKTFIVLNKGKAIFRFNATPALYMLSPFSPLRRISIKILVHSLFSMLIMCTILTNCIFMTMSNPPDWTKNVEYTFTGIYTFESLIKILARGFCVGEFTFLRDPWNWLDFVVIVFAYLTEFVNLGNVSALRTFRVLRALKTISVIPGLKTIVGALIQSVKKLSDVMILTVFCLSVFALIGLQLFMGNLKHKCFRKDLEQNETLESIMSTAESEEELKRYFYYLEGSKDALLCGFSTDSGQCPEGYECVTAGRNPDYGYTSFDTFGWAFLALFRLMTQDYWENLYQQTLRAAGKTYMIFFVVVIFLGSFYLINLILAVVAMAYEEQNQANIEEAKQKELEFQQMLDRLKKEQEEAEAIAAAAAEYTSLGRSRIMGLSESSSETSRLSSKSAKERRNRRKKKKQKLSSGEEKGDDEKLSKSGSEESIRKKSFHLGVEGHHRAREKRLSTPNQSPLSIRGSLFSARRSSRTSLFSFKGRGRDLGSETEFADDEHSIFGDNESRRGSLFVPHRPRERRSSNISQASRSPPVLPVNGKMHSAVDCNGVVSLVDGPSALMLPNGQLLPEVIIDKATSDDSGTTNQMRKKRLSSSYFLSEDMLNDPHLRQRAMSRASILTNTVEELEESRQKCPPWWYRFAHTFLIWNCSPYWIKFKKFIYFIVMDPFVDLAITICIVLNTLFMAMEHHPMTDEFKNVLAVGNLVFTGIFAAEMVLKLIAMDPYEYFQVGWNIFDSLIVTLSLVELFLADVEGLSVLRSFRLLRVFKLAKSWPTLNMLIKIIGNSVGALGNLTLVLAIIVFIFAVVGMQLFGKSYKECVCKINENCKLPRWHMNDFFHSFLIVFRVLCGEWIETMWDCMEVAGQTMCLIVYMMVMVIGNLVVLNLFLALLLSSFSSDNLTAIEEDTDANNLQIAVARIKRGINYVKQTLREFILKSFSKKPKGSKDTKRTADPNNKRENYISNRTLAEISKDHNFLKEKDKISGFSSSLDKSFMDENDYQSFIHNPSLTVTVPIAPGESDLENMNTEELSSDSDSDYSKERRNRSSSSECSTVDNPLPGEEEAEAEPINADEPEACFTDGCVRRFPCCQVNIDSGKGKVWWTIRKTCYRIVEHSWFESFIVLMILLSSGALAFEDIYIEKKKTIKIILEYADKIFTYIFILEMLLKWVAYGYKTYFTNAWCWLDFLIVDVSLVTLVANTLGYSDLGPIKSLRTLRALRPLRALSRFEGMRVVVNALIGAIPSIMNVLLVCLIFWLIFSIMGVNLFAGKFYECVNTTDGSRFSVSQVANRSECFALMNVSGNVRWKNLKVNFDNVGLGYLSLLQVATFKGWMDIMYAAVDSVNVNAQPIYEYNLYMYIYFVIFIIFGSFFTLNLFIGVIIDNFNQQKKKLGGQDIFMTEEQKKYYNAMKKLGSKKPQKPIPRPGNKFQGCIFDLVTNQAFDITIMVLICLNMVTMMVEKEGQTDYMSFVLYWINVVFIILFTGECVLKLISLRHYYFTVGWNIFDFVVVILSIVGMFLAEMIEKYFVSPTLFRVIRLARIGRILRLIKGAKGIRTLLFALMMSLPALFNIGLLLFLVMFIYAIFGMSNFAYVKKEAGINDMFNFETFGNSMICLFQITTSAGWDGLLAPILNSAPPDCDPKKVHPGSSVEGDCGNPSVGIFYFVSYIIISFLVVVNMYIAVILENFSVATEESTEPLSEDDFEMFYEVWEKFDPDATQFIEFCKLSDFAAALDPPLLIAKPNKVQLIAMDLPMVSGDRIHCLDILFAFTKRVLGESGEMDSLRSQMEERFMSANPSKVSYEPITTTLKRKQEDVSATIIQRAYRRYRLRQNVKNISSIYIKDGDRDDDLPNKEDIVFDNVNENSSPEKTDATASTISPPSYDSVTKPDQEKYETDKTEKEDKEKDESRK

[6] = AUC (infinity) in Harlan rat at 10 mg/kg, po by LC-MS/MS analysis; type: ADME, organism-based; design: dose 10 mg/kg, route oral, time infinity; conditions: in vivo; method in brief: as §1
[7] = Half life in Harlan rat at 1 mg/kg, iv by LC-MS/MS analysis; type: ADME, organism-based; conditions: in vivo; method in brief: as §1
[8] = Oral bioavailability in Harlan rat at 10 mg/kg by LC-MS/MS analysis; type: ADME, organism-based; conditions: in vivo; method in brief: as §1
[9] = molecular target: Bile salt export pump (Homo sapiens, UniProt O95342); assay: Inhibition of human BSEP in plasma membrane vesicles after 10 mins in presence of [3H]-taurocholate by topcount based transport assay; type: cell membranes
[10] = molecular target: T1, Nuclear receptor subfamily 1 group I member 2 (Homo sapiens, UniProt O75469); assay: Induction of human PXR at 10 uM; type: ADME
T1 sequence (O75469 whole entry): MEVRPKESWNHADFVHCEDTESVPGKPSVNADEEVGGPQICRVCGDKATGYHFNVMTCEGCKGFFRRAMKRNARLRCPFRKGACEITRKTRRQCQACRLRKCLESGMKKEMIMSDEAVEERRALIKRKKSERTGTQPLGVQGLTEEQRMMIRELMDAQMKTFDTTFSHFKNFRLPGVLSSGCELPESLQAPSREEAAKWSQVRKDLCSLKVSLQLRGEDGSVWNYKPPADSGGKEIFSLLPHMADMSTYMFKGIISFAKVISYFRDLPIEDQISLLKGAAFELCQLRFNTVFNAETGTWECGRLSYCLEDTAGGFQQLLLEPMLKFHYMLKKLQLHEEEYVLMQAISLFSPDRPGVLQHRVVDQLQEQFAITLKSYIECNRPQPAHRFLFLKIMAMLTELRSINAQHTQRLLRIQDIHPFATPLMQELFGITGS

[11] = molecular target: Sodium channel protein type 9 subunit alpha (Homo sapiens, UniProt Q15858); assay: Displacement of [3H]-6,6-fused heteroaryl-sulfonamide derivative from human Nav1.7 expressed in HEK293 cell membranes preincubated for 30 mins followed by radioligand addition measured after 1 hr by scintillation counting analysis
Chain of Sodium channel protein type 9 subunit alpha (Homo sapiens, UniProt Q15858) (Q15858 whole entry, the tested form may be a part): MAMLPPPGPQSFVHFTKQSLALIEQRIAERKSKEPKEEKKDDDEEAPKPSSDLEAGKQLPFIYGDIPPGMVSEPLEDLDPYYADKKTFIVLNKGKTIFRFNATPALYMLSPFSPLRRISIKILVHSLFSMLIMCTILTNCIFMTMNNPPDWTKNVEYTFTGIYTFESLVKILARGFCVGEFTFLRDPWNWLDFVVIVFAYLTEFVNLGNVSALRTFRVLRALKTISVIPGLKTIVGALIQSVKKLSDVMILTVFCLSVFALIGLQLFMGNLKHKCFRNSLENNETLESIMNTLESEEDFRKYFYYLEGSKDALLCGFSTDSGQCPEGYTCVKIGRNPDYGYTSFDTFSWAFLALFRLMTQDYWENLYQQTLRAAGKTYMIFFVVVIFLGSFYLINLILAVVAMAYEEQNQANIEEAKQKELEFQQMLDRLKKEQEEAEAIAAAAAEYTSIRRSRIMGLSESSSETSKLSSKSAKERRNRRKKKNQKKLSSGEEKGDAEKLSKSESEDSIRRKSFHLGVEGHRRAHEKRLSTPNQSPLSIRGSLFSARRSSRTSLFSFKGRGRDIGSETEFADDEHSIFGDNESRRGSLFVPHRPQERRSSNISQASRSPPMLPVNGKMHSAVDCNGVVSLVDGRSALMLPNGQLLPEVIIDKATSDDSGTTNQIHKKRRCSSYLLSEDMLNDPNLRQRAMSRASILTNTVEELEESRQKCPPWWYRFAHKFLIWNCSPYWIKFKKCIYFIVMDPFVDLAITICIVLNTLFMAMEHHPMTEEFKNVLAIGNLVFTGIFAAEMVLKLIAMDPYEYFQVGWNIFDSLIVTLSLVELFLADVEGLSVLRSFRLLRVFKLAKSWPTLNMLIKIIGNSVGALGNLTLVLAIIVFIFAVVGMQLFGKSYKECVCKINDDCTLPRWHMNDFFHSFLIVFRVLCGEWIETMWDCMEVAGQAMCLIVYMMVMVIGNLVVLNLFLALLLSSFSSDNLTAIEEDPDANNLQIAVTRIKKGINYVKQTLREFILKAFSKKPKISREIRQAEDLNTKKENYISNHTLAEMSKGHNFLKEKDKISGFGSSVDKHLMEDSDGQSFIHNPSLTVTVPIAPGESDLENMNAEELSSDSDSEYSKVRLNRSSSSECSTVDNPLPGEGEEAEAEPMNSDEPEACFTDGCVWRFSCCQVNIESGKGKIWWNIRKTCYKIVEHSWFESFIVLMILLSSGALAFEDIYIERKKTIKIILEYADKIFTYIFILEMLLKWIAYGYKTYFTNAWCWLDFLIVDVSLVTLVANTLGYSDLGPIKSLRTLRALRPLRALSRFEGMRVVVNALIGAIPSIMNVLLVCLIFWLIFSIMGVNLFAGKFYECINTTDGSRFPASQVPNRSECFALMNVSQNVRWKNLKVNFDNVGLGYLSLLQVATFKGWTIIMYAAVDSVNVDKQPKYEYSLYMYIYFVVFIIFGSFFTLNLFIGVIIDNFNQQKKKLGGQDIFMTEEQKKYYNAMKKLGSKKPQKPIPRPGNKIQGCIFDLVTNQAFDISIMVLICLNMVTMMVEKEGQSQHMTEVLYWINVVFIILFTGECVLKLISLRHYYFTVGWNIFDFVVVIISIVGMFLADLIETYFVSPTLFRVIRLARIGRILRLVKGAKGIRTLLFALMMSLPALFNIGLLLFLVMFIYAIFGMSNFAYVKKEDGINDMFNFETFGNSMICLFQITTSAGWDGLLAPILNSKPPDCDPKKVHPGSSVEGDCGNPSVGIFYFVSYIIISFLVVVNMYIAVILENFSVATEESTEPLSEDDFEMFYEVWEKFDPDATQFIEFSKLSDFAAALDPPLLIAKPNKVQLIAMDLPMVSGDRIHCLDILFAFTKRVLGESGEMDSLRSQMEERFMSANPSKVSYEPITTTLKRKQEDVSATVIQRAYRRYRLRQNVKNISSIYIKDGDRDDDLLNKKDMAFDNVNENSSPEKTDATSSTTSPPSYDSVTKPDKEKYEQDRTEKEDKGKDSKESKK

[12] = molecular target: Cytochrome P450 2C9 (Homo sapiens, UniProt P11712)
Chain of Cytochrome P450 2C9 (P11712 whole entry): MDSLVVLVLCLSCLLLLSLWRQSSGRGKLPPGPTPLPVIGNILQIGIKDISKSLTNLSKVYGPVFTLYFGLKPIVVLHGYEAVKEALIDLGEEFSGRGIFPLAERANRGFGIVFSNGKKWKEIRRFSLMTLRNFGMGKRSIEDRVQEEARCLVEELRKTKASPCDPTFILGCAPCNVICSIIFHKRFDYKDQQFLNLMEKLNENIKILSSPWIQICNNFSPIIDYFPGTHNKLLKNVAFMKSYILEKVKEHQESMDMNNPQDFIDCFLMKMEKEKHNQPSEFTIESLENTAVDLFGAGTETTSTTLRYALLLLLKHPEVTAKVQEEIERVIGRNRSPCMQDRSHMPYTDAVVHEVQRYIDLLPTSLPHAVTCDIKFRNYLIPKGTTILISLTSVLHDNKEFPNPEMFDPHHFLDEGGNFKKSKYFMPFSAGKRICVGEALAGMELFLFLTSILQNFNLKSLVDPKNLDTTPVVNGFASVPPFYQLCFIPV

[13] = molecular target: Cytochrome P450 3A4 (Homo sapiens, UniProt P08684)
[14] = Toxicity in C57BL/6 mouse assessed as reduction in locomotor activity at 30 mg/kg, po for 4 hrs by open field test; conditions: in vivo
[15] = Protein binding in mouse plasma at 5 uM after 45 mins by LC-MS/MS analysis; type: ADME, cell-free; conditions: read-out: PPB (converted)

COc1cc(C(=O)NS(C)(=O)=O)c(F)cc1-c1cnc(Oc2cc(F)ccc2F)c(Cl)c1
AUC(0-inf) [1]: 5.4 µM·h
IC50 [2]: > 50 µM
inhibition [3]: inactive
Cp(f) [4]: 640 nM
IC50 [5]: 0.27 µM
AUC(0-inf) [6]: 377 µM·h
half-life [7]: 1.84 h
bioavailability [8]: > 100%
IC50 [9]: 13.3 µM
Activity [10]: 3%
IC50 [11]: 0.017 µM
IC50 [12]: 45.3 µM
IC50 [13]: > 50 µM
Activity [14]: Non-Toxic
fraction unbound at 0.75 h, 5 µM [15]: 0.014

Source: ChEMBL document CHEMBL4428053, “Application of a Parallel Synthetic Strategy in the Discovery of Biaryl Acyl Sulfonamides as Efficient and Selective NaV1.7 Inhibitors” (J Med Chem, 2016)
